The target of series [1] is T1, Pyruvate kinase PKM (Homo sapiens, UniProt P14618). Description: Binding affinity to PKM2 in human HL60 cells at 20 uM after overnight incubation by silver staining-based streptavidin-agarose pull-down assay. The series is classed as cell-based. Put shortly:
(§1)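 HL60 lysate incubated overnight at 4 °C with biotinylated probe, with or without excess free parent compound for competition. Pull-down on streptavidin-agarose, then SDS-PAGE with silver staining, or Western blot with anti-PKM2. Repeated at least three times.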
Target sequence in this assay (P14618 2-531 limits assumed): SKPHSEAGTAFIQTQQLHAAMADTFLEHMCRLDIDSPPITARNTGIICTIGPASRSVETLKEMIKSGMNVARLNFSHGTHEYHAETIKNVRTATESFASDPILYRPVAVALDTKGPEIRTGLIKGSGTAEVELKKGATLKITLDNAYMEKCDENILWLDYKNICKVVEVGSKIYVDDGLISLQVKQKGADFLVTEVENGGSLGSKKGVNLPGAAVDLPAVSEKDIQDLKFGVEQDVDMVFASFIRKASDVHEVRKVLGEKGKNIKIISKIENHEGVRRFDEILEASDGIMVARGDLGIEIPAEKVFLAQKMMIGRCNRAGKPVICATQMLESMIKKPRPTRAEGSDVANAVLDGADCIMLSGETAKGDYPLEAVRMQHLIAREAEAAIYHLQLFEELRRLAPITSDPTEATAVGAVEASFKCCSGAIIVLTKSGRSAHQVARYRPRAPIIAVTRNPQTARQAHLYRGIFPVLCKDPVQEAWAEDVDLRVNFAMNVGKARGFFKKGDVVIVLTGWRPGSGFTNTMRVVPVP

The target of series [2] is T1, Pyruvate kinase PKM. Description: Binding affinity to PKM2 in human HL60 cells at 20 uM after overnight incubation in presence of 200 to 400 uM MCL by silver staining-based streptavidin-agarose pull-down assay. The series is classed as cell-based. Put shortly:
as §1
Target sequence in this assay (P14618 2-531 limits assumed): as above

Series [3] deals with T1, Pyruvate kinase PKM. Description: Binding affinity to PKM2 in human HL60 cells at 20 uM after overnight incubation by Western blot method. It is filed as cell-based. Put shortly: as §1
Target sequence in this assay (P14618 2-531 limits assumed): as above
In general terms: A western blot detects proteins with antibodies after separation by electrophoresis.

Series [4] addresses T1, Pyruvate kinase PKM. Description: Binding affinity to recombinant human PKM2 expressed in Escherichia coli BL21 after overnight incubation by Western blot method. Put shortly:
(§2)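 Recombinant PKM1 or PKM2 incubated overnight at 4 °C with biotinylated probe. Biotin adduct detected by Western blot with streptavidin-HRP; loading checked by anti-PKM1/PKM2 blot. Repeated at least three times.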
Target sequence in this assay (P14618 2-531 limits assumed): as above

Series [5] concerns the target T1, Pyruvate kinase PKM. Description: Binding affinity to recombinant human PKM1 expressed in Escherichia coli BL21 after overnight incubation by Western blot method. Put shortly: as §2
Target sequence in this assay (P14618 2-531 limits assumed): as above
In series [6] the target is T1, Pyruvate kinase PKM. Description: Binding affinity to recombinant human PKM2 at C424 residue expressed in Escherichia coli BL21 after 60 mins by Western blot method.
Target sequence in this assay (P14618 2-531 limits assumed): as above
In series [7] the test system is Pyruvate kinase PKM (Homo sapiens), P14618 [C424S]. Description: Binding affinity to recombinant human PKM2 C424S mutant expressed in Escherichia coli BL21 after 60 mins by Western blot method.
Series [8] deals with T1, Pyruvate kinase PKM. Description: Irreversible binding affinity to recombinant human PKM2 expressed in Escherichia coli BL21 at 20 uM incubated for 2 to 150 mins. Put shortly:
(§3)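 PKM2 (0.25 μM) incubated with biotinylated probe (20 μM, and other concentrations) for varying times. Time-dependent binding curves fitted for observed rate constants (Kobs) at each concentration. Kobs plotted against concentration to derive kact and Ki under an irreversible-binding model.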

For series [9], the target named is T1, Pyruvate kinase PKM. Description: Irreversible binding affinity to recombinant human PKM2 expressed in Escherichia coli BL21. Put shortly: as §3
For series [10], the target named is T1, Pyruvate kinase PKM. Description: Irreversible binding affinity to recombinant human PKM2 expressed in Escherichia coli BL21 assessed as ratio of Kact to Ki. Put shortly: as §3
Series [11] has as its system HL-60. Description: Antiproliferative activity against human HL60 cells after 48 hrs by MTT assay. It is filed as functional, cell-based. Put shortly: (§4)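 Cells exposed to a range of concentrations for 48 h; proliferation by MTT. Mean ± SEM of six independent experiments. Resistant lines (HL-60/ADR, K562/ADR) held in ADR (printed as 1 μmol/mL) for 10–28 days, then 10 days drug-free before use. SW1990 and SH-SY5Y in DMEM + 10% FBS; leukemia lines in medium with 12% FBS. Vehicle 0.1% DMSO.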
Background: Formazan colour is commonly taken as a measure of viable cells.

In the next series the test system is HL60/ADR. Description: Antiproliferative activity against human HL60/ADR cells after 48 hrs by MTT assay. The series is classed as functional, cell-based. Put shortly: as §4
Another series deals with K562. Description: Antiproliferative activity against human K562 cells after 48 hrs by MTT assay. The series is classed as functional, cell-based. Put shortly:
as §4

The next series concerns K562/Adr. Description: Antiproliferative activity against human K562/ADR cells after 48 hrs by MTT assay. The series is classed as functional, cell-based. Put shortly: as §4
Series [12] can be described thus: (§5) Antiproliferative activity against human K562/G cells after 48 hrs by MTT assay. The series is classed as functional, cell-based. The following applies: K562, 48 h. Put shortly: as §4
The species entered for the next series is Homo sapiens. Described as §5. The series is classed as functional, cell-based. Put shortly:
as §4

For another series, the system named is SW1990. Description: Antiproliferative activity against human SW1990 cells after 48 hrs by MTT assay. It is filed as functional, cell-based. Put shortly: as §4
For a further series, the system named is SH-SY5Y. Description: Antiproliferative activity against human SH-SY5Y cells after 48 hrs by MTT assay. It is filed as functional, cell-based. Put shortly:
as §4

A short description of series [13]: Toxicity in zebrafish embryo xenografted with human HL60 cells assessed as mortality at 20 ug/ml relative to control. The series is classed as organism-based, Danio rerio. The following applies: read-out: Activity. Put shortly:
(§6)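 Zebrafish embryos at 2 dpf were injected in the yolk sac with about 300 HL60 cells prelabelled with CM-Dil. Nine injected groups were then exposed to drug at a range of dosages for 3 days, with saline as the negative control. Survival and mortality were scored against the control group, and treated versus control animals were compared by Kaplan–Meier analysis.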
Background: In xenograft studies the graft and the host belong to different species.

Series [14] in a line: Toxicity in zebrafish embryo xenografted with human HL60 cells assessed as survival rate at <= 10 ug/ml treated for 3 days relative to control. The series is classed as organism-based, Danio rerio. Put shortly:
as §6

Series [15] relates to HL-60. Description: Antitumor activity against human HL60 cells xenografted in zebrafish embryo assessed as decrease in cell dissemination measured after 3 days of incubation by CM-Dil staining-based microscopic method. It is filed as functional. Put shortly:
(§7)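 HL60 cells labelled with CM-Dil; about 300 cells injected into yolk sac of embryos at 2 dpf. Embryos kept in compound (1, 3, 10 μg/mL), cytarabine 200 μg/mL or saline for 3 days. Embryos showing dissemination counted by microscopy, 15 larvae per group. Average ± SD of three independent assays; unpaired Student's t test.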

For series [16], the system named is HL-60. Description: Antitumor activity against human HL60 cells xenografted in zebrafish embryo assessed as inhibition of cell proliferation at 10 ug/ml measured after 3 days of incubation by CM-Dil staining-based microscopic method relative to control. It is filed as functional. Put shortly: as §7
The test system of series [17] is HL-60. Description: Antitumor activity against human HL60 cells xenografted in zebrafish embryo assessed as inhibition of cell migration at 10 ug/ml measured after 3 days of incubation by CM-Dil staining-based microscopic method relative to control. It is filed as functional. Put shortly:
as §7

The test system of series [18] is HL-60. Description: Effect on PKM2 levels in human HL60 cells at 2.5 to 10 uM after 20 hrs by Western blot method. The series is classed as functional, cell-based.
The test system of series [19] is HL-60. Description: Antiproliferative activity against human HL60 cells at 5 to 20 uM after 24 hrs in presence of shPKM2 by MTT assay. The series is classed as functional, cell-based. Put shortly:
(§8)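 HL60 transduced with lentiviral shPKM2 or shControl (5 μg/mL Polybrene), selected 72 h in 1 μg/mL puromycin. Stable lines treated with compound or DMSO for 24 h, then viability assayed.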

In series [20] the test system is HL-60. Description: Antiproliferative activity against human HL60 cells at 5 to 20 uM after 24 hrs in presence of shControl by MTT assay. It is filed as functional, cell-based. Put shortly: as §8
Series [21] has as its system HL-60. Description: Antitumor activity against human HL60 cells xenografted in zebrafish embryo assessed as inhibition of cell proliferation at 200 ug/ml measured after 3 days of incubation by CM-Dil staining-based microscopic method relative to control. The series is classed as functional. Put shortly:
as §7

Series [22] deals with HL-60. Description: Antitumor activity against human HL60 cells xenografted in zebrafish embryo assessed as inhibition of cell migration at 200 ug/ml measured after 3 days of incubation by CM-Dil staining-based microscopic method relative to control. It is filed as functional. Put shortly: as §7

From ChEMBL document CHEMBL4184316 (J Med Chem, 2018) come the findings set out here.

Activity calls are given as the source filed them. The calls are words filed in the database; no cut-off is given here.

Sequence of Pyruvate kinase PKM (Homo sapiens), P14618 [C424S] (P14618 whole entry C424S): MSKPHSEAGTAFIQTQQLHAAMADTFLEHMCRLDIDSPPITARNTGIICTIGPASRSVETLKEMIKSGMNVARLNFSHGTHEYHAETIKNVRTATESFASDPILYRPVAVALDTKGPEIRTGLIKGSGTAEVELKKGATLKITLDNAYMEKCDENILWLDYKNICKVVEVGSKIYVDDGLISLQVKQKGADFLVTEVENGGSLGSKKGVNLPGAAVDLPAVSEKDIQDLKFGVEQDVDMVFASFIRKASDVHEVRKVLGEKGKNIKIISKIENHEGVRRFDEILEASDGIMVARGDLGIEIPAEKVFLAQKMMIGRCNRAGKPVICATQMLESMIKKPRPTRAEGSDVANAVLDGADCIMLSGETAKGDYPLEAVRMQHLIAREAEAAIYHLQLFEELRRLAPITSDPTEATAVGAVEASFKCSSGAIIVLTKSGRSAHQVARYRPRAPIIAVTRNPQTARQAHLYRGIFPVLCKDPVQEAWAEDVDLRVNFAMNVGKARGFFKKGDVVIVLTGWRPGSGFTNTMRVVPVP

On to `C=C1C(=O)O[C@H]2[C@H]1CCC(C)=C1CC[C@@](C)(OC(=O)CCCc3cn(CCOCCOCCOCCNC(=O)CCCC[C@H]4SC[C@H]5NC(=O)N[C@H]54)nn3)[C@@H]12`, for which the outcome on Pyruvate kinase PKM [1], at Pyruvate kinase PKM [3], at Pyruvate kinase PKM [4] and on Pyruvate kinase PKM [6] was Active. Moreover, the outcome (at Pyruvate kinase PKM [2]; on Pyruvate kinase PKM [5]; in [7]) was inactive. In addition, the K at Pyruvate kinase PKM [8] was determined as 0.033 min⁻¹. In addition, the Activity result on Pyruvate kinase PKM [8] (TDE = time-dependent effect) was “Tde”. Further, the Kact on Pyruvate kinase PKM [9] amounted to 0.031 min⁻¹. The Ki on Pyruvate kinase PKM [9] is 0.05 µM. Besides, at Pyruvate kinase PKM [10], the Ratio was 1.03 ×10⁴ /M/s.

`CC1=C2CC[C@@](C)(OC(=O)CCCc3cn(CCOCCOCCOCCNC(=O)CCCC[C@H]4SC[C@H]5NC(=O)N[C@H]54)nn3)[C@@H]2[C@H]2OC(=O)[C@@H](C)[C@@H]2CC1`: on Pyruvate kinase PKM [1], the outcome was inactive.

What is called IC50 is the midpoint of a concentration-inhibition curve. Low readings indicate greater potency, high ones weaker potency. As usually defined, the IC90 is the concentration at which the effect reaches the 90% level. Regarding `CC1=C2CC[C@@](C)(O)[C@@H]2[C@H]2OC(=O)[C@@H](CN(C)C)[C@@H]2CC1.O=C(O)/C=C/C(=O)O`, the Activity entry with HL-60 [11], in the series on HL60/ADR, in the series on K562, in the series with K562/Adr, in the series listed under Homo sapiens and with SW1990 was “Dose-dependent effect” throughout. Further, the Activity entry in the series on SH-SY5Y and in the series with HL-60 [15] was “Dose-dependent effect” each time. Also, the IC50 is 3.9 to 16.2 µM in the series on HL-60 [11] (HL-60, 48 h); 3.9 to 16.2 µM in the series with HL60/ADR; 3.9 to 16.2 µM with K562 (K562, 48 h); 3.9 to 16.2 µM with K562/Adr; 3.9 to 16.2 µM in series [12]; 3.9 to 16.2 µM with SW1990 (SW1990, 48 h). For the same compound, the IC50 in the series on SH-SY5Y is 3.9 to 16.2 µM. In addition, the IC90 in the series with HL-60 [11] (HL-60, 48 h) was 16.4 to 54.1 µM; in the series on HL60/ADR it was 16.4 to 54.1 µM; with K562 (K562, 48 h) it was 16.4 to 54.1 µM; in the series with K562/Adr, 16.4 to 54.1 µM; in series [12], 16.4 to 54.1 µM; with SW1990 (SW1990, 48 h), 16.4 to 54.1 µM. This compound yielded an IC90 with SH-SY5Y of 16.4 to 54.1 µM. For the same compound, the mortality at 20 ug/ml in series [13] is 80%. In [14], the survival at 72 h was found to be 100%. Further, the “inhibition (INH)” value came out at 56.44% in the series on HL-60 [16] and 58.1% in the series on HL-60 [17].

In the case of `C=C1C(=O)O[C@H]2[C@H]1CCC(C)=C1CC[C@@](C)(O)[C@@H]12`, the result in the series on HL-60 [18] and in the series with HL-60 [19] was inactive. The outcome with HL-60 [20] was Active.

With `Nc1ccn([C@@H]2O[C@H](CO)[C@@H](O)[C@@H]2O)c(=O)n1` [CYTARABINE], the “inhibition (INH)” value is given as 43.28% in the series on HL-60 [21] and 44.04% with HL-60 [22].
